Legend:
[1] = biological target: T1, Angiotensin-converting enzyme (Oryctolagus cuniculus, UniProt P12822); experiment: In vitro inhibitory activity against rabbit lung Angiotensin I converting enzyme at pH 8.3
T1 sequence (P12822 whole entry): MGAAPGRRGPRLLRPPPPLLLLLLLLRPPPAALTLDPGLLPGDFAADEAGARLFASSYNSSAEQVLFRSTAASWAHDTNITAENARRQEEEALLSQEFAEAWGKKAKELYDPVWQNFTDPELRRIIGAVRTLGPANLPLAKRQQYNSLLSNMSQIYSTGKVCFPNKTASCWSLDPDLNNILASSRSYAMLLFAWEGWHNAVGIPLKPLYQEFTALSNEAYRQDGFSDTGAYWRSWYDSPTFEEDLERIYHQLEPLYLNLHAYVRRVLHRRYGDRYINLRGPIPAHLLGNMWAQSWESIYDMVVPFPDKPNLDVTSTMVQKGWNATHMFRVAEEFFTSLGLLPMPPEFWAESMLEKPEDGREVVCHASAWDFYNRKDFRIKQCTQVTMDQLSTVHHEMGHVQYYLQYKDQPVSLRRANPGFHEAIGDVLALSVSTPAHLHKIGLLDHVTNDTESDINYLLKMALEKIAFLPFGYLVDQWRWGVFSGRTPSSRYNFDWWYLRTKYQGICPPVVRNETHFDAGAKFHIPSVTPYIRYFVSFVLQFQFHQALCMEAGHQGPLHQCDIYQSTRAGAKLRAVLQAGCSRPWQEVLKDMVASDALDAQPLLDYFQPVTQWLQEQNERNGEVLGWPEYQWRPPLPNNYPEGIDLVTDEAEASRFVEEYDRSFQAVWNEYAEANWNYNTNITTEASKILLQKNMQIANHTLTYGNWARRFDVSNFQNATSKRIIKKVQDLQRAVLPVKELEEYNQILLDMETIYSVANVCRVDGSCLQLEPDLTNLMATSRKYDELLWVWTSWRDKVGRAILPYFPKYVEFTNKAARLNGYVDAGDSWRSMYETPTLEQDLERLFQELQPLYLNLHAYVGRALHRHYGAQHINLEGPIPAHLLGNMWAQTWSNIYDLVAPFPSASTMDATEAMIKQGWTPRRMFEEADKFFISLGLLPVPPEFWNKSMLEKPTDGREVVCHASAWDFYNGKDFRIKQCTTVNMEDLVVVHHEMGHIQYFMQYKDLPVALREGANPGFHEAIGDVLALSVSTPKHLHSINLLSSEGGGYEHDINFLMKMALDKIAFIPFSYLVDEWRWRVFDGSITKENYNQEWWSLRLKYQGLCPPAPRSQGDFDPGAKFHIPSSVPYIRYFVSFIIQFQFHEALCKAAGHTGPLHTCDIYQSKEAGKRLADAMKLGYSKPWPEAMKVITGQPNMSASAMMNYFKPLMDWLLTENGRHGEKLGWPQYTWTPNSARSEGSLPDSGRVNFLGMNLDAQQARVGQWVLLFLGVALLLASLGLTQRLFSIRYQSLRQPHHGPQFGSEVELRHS

[2] = biological target: T2, Angiotensin-converting enzyme (Rattus norvegicus) (UniProt P47820); experiment: Peroral dose required to inhibit angiotensin I induced vasopressor response in normotensive conscious rats; assay type: functional
T2 sequence (whole entry): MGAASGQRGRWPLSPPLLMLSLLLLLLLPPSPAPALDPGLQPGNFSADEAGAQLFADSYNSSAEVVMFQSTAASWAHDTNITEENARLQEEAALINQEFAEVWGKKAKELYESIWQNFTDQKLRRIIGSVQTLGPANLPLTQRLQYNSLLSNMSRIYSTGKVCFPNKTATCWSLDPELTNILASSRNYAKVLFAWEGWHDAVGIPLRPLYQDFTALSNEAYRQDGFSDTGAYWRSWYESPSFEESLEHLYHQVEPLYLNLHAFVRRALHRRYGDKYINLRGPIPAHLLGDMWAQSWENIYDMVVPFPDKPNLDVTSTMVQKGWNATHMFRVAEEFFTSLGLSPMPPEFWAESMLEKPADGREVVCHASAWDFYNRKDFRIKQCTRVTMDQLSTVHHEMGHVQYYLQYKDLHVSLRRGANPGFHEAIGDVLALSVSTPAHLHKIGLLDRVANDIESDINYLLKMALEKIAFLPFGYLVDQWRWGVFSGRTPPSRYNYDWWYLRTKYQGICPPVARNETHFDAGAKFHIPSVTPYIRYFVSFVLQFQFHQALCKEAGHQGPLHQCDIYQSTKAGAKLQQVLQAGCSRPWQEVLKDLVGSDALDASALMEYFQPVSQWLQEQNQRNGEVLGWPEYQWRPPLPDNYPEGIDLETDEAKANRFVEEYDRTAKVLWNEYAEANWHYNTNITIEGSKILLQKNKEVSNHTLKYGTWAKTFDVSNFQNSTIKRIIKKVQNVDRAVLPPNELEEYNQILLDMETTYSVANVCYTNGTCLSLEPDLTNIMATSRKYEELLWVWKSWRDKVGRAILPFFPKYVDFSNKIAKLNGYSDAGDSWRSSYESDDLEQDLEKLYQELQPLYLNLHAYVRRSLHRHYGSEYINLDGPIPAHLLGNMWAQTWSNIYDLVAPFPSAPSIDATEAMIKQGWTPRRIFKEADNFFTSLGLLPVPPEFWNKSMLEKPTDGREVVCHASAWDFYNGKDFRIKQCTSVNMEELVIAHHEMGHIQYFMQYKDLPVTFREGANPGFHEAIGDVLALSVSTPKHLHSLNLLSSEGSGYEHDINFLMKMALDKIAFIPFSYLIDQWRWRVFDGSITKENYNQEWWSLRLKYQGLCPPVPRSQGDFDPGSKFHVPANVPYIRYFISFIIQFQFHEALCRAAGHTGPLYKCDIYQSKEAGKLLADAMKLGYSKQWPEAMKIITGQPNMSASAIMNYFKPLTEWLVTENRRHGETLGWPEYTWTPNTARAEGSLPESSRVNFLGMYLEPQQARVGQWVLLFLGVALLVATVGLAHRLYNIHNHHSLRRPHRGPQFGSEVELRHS
Procedure, shortened: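 Male normotensive rats with aortic and vena caval catheters, used ≥6 days later while restrained; angiotensins I and II 0.25 μg/kg iv every 10 min. One oral inhibitor dose in 0.5% gum tragacanth suspension; angiotensin I repeated every 10 min for ≥2 h. Maximum inhibition as % of initial response; ID50 from dose-response plot.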

[3] = system: Canis familiaris; experiment: Peroral dose required to inhibit angiotensin I induced vasopressor response in normotensive conscious dogs; assay type: functional; conditions: Canis lupus familiaris, po; read-out: ID50 (the source's name)
Procedure, shortened: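 Six conscious normotensive dogs; pressor response to angiotensin I 0.25 μg/kg iv. Inhibitor given orally at 0.01–1 mg/kg, vehicle 0.3 M KH₂PO₄ buffer, weekly intervals in a three-way crossover with vehicle control.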

CC(=O)SCC(C)C(=O)N(CC(=O)O)C1CC1 (centres undefined)
IC50 [1]: 540 nM | ID50 [2]: 0.2 mg/kg

CC(=O)SCC(C)C(=O)N(CC(=O)O)c1cccc(F)c1 (centres undefined)
IC50 [1]: 51 nM

CC(CS)C(=O)N(CC(=O)O)C1CCCCCC1 (centres undefined)
ID50 [2]: 0.05 mg/kg

Cc1ccc(N(CC(=O)O)C(=O)C(C)CS)cc1 (centres undefined)
IC50 [1]: 5 nM

C#CCN(CC(=O)O)C(=O)C(C)CS (centres undefined)
IC50 [1]: 270 nM

COc1cccc(N(CC(=O)O)C(=O)C(C)CSC(C)=O)c1 (centres undefined)
IC50 [1]: 110 nM

C[C@H](CSC(=O)C(C)(C)C)C(=O)N(CC(=O)O)C1CCCC1 [PIVOPRIL]
IC50 [1]: 3600 nM | ED50 [3]: 0.17 mg/kg | ID50 [2]: 0.058 mg/kg

CSc1cccc(N(CC(=O)O)C(=O)C(C)CSC(C)=O)c1 (centres undefined)
IC50 [1]: 75 nM

CC(=O)SCC(C)C(=O)N(CC(=O)O)c1ccc(F)cc1 (centres undefined)
IC50 [1]: 600 nM

CC(=O)SCC(C)C(=O)N(CC(=O)O)CC1CC2CC(C1C)C2(C)C (centres undefined)
IC50 [1]: 85 nM

CC(=O)SCC(C)C(=O)N(CC(=O)O)C[C@H]1CC2CC(C1C)C2(C)C (some centres undefined)
IC50 [1]: 140 nM

CC(=O)SCC(C)C(=O)N(CC(=O)O)C1CCC1 (centres undefined)
IC50 [1]: 220 nM

CC(CS)C(=O)N(CC(=O)O)C1CCS(=O)(=O)C1 (centres undefined)
IC50 [1]: 280 nM

CC(CS)C(=O)N(CC(=O)O)Cc1cccs1 (centres undefined)
IC50 [1]: 55 nM

CC(CS)C(=O)N(CC(=O)O)C1CCC1 (centres undefined)
IC50 [1]: 18 nM | ID50 [2]: 0.3 mg/kg

CC(=O)SCC(C)C(=O)N(CC(=O)O)C1CC2CCC1C2 (stereo in doubt; 30) [listing 1 of 2 here]
ID50 [2]: 0.06 mg/kg

Cc1cc(C)cc(N(CC(=O)O)C(=O)C(C)CS)c1 (centres undefined)
IC50 [1]: 44 nM

CC(=O)SCC(C)C(=O)N(CC(=O)O)C1Cc2ccccc2C1 (centres undefined)
IC50 [1]: 340 nM

CC(CS)C(=O)N(CC(=O)O)C1CCCCC1 (centres undefined)
ID50 [2]: 0.1 mg/kg

CC(CSC(=O)C(C)(C)C)C(=O)N(CC(=O)O)C1CCCC1 (centres undefined)
IC50 [1]: 3700 nM | ID50 [2]: 0.15 mg/kg

CC(=O)SCC(C)C(=O)N(CC(=O)O)Cc1cccs1 (centres undefined)
IC50 [1]: 750 nM

CC(=O)SCC(C)C(=O)N(CC(=O)O)c1cccc(C)c1 (centres undefined)
IC50 [1]: 75 nM | ID50 [2]: 0.15 mg/kg

CC(CSC(=O)CC(C)(C)C)C(=O)N(CC(=O)O)C1CCCC1 (centres undefined)
IC50 [1]: 15000 nM | ID50 [2]: 1.2 mg/kg

CC(=O)SCC(C)C(=O)N(CC(=O)O)C(C)C (centres undefined)
IC50 [1]: 5900 nM

CSCCCN(CC(=O)O)C(=O)C(C)CSC(C)=O (centres undefined)
IC50 [1]: 900 nM | ID50 [2]: 1.5 mg/kg

CC(CS)C(=O)N(CC(=O)O)C1CCCC1 (centres undefined)
ID50 [2]: 0.15 mg/kg

CC(CS)C(=O)N(CC(=O)O)CC1CC2CC(C1C)C2(C)C (centres undefined)
IC50 [1]: 440 nM

CC(=O)SCC(C)C(=O)N(CC(=O)O)C1CCS(=O)(=O)C1 (centres undefined)
IC50 [1]: 280 nM

CC(=O)SCC(C)C(=O)N(CC(=O)O)C1CC2CCC1C2 (stereo in doubt; 31)
IC50 [1]: 52 nM

CCN1CCCC1CN(CC(=O)O)C(=O)C(C)CS (centres undefined)
IC50 [1]: 640 nM

Cc1cccc(N(CC(=O)O)C(=O)C(C)CS)c1 (centres undefined)
IC50 [1]: 19 nM

CC(=O)SCC(C)C(=O)N(CC(=O)O)c1ccccc1 (centres undefined)
IC50 [1]: 300 nM | ID50 [2]: 0.2 mg/kg

CC(=O)SCC(C)C(=O)N(CC(=O)O)c1cc(C)cc(C)c1 (centres undefined)
IC50 [1]: 44 nM

CC(CS)C(=O)NCC(=O)O (centres undefined)
IC50 [1]: 210 nM

CC(=O)SCC(C)C(=O)N(CC(=O)O)Cc1ccco1 (centres undefined)
IC50 [1]: 700 nM

CC(=O)SCC(C)C(=O)N(C1CC1)C(C)C(=O)O (centres undefined)
IC50 [1]: 220 nM

CCN(CC(=O)O)C(=O)C(C)CS (centres undefined)
IC50 [1]: 75 nM

CC(S)C(=O)NCC(=O)O (centres undefined) [TIOPRONIN]
IC50 [1]: 1900 nM

CC(CS)C(=O)N(C)CC(=O)O (centres undefined)
IC50 [1]: 130 nM

CC(=O)SCC(C)C(=O)N(CC(=O)O)C1CCCC1 (centres undefined)
IC50 [1]: 82 nM | ID50 [2]: 0.15 mg/kg

CC(CS)C(=O)N(CC(=O)O)Cc1ccco1 (centres undefined)
IC50 [1]: 170 nM

CC(CS)C(=O)N(CC(=O)O)C(C)C (centres undefined)
IC50 [1]: 72 nM

C[C@@H](CSC(=O)C(C)(C)C)C(=O)N(CC(=O)O)C1CCCC1
IC50 [1]: > 100000 nM | ID50 [2]: 25 mg/kg

CC(CS)C(=O)N(CC(=O)O)C1Cc2ccccc2C1 (centres undefined)
ID50 [2]: 0.15 mg/kg

CC(=O)SCC(C)C(=O)N(CC(=O)O)c1ccc2c(c1)CCC2 (centres undefined)
IC50 [1]: 48 nM | ID50 [2]: 1.5 mg/kg

CC(=O)SCC(C)C(=O)N(CC(=O)O)C1CCCCCC1 (centres undefined)
ID50 [2]: 0.06 mg/kg

CC(=O)SCC(C)C(=O)N(CC(=O)O)c1ccccc1C (centres undefined)
IC50 [1]: 550 nM

CCOC(=O)[C@H](CCc1ccccc1)N[C@@H](C)C(=O)N1CCC[C@H]1C(=O)O
ED50 [3]: 0.1 mg/kg | ID50 [2]: 0.08 mg/kg

CC(=O)SCC(C)C(=O)N(CC(=O)O)c1ccc(C)cc1 (centres undefined)
IC50 [1]: 130 nM | ID50 [2]: 0.15 mg/kg

CC(CS)C(=O)N(CC(=O)O)C1CC2CCC1C2 (centres undefined)
IC50 [1]: 32 nM | ID50 [2]: 0.1 mg/kg

CC(=O)SCC(C)C(=O)N(CC(=O)O)C1CCCCC1 (centres undefined)
IC50 [1]: 270 nM

CC(CS)C(=O)N(CC(=O)O)CC1CCCO1 (centres undefined)
IC50 [1]: 130 nM

CC(CS)C(=O)N(C1CC1)C(C)C(=O)O (centres undefined)
IC50 [1]: 79 nM

CC(CS)C(=O)N(CC(=O)O)C[C@H]1CC2CC(C1C)C2(C)C (some centres undefined)
IC50 [1]: 160 nM

C[C@H](CS)C(=O)N1CCC[C@H]1C(=O)O [CAPTOPRIL]
ED50 [3]: 0.057 mg/kg

CC(CS)C(=O)N(CC(=O)O)C1CC1 (centres undefined)
IC50 [1]: 30 nM | ID50 [2]: 0.3 mg/kg

CC(=O)SCC(C)C(=O)N(CC(=O)O)CC1CCCO1 (centres undefined)
IC50 [1]: 1900 nM

C#CCN(CC(=O)O)C(=O)C(C)CSC(C)=O (centres undefined)
IC50 [1]: 4500 nM

CC(=O)SCC(C)C(=O)N(CC(=O)O)C1CC2CCC1C2 (stereo in doubt; 30) [listing 2 of 2 here]
IC50 [1]: 20 nM

CC(=O)SCC(C)C(=O)N(CC(=O)O)C1CCC2CC1C2(C)C (centres undefined)
IC50 [1]: 45 nM

Cc1ccccc1N(CC(=O)O)C(=O)C(C)CS (centres undefined)
IC50 [1]: 120 nM

CC(=O)SCC(C)C(=O)N(CC(=O)O)c1ccc(C(C)C)cc1 (centres undefined)
IC50 [1]: 60 nM

CCCCc1ccc(N(CC(=O)O)C(=O)C(C)CSC(C)=O)cc1 (centres undefined)
IC50 [1]: 64 nM
